Experimental data from PubChem BioAssay AID1899 (The Scripps Research Institute Molecular Screening Center, 2009).
The whole screen tested about 300,000 compounds, of which about 1,000 (0.33%) were called active. The entries come from a sample that favours actives as a whole. Unmarked numbers belong to inactive results.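 Rule for the calls: active = inhibition above the mean of all tested compounds plus 3 SD, set per screening campaign (cut at about 45% in these data); inactive = the rest.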

These compounds were tested on HCV core protein (residues 1-106) dimerization (assay: blockers of core106 self-association – biochemical, TR-FRET, high-throughput, primary screen (AID 1899)). Conditions: TR-FRET GST/Flag-core106 dimerization, 1536-well; at 5 µM; hits give high values.
Method in brief: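 Assay system: Tagged HCV core106 pair (GST and Flag) | Buffer or medium: KF-containing HEPES buffer, pH 7.45, DTT, CHAPS, BSA | Also added: Eu donor and XL665 acceptor anti-tag antibodies | Dosing: One concentration, 5 µM, in 0.5% DMSO | Timing: 4 h at 22.5 °C | Technique: TR-FRET 671 and 617 nm emission | Repeats: Singlicate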

| SMILES | inhibition |
| --- | --- |
| Cc1cccc(N2C(=O)NC(=O)/C(=C\c3cnn(-c4ccccc4)c3)C2=O)c1 | 46.9% (active) |
| CN1C2C=C(N(C(=O)c3ccc(Cl)cc3)c3ccccc3)CC1CC2 (stereo not given) | -2.38% |
| CSC1=NP(=S)(SC)N(C)c2nc3n(c21)CCC3 (stereo not given) | 8.93% |
| O=C1NC(=O)N(c2ccccc2)C(=O)/C1=C/c1ccc([N+](=O)[O-])s1 | -5.13% |
| COc1cccc(N2C(=O)NC(=O)/C(=C\c3cn(C)c4ccccc34)C2=O)c1 | -2.56% |
